The source made the active and inactive calls. The calls are words filed in the database; no cut-off is given here.
Legend:
Histone deacetylase 1 [1] = molecular target: T1, Histone deacetylase 1 (Homo sapiens, UniProt Q13547); experiment: Inhibition of His-tagged HDAC1 (unknown origin) expressed in Escherichia coli BL21(DE3) at 10 uM after 60 mins by MALDI mass spectrometry
Method in brief: (§1)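 Enzyme (250 nM) was incubated with inhibitor for 60 min at 37 °C in Tris-HCl pH 8.0 buffer containing NaCl, KCl, MgCl2 and BSA. Substrates were GRK(ac)FGC for HDAC1/HDAC8 and GRK(ac)YGC for HDAC6. Reactions were TSA-quenched, immobilized on maleimide SAMs and read by MALDI (SAMDI); deacetylation was taken as the product fraction.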

[2] = molecular target: T2, Histone deacetylase 8 (Homo sapiens) (UniProt Q9BY41); experiment: Inhibition of His-tagged HDAC8 (unknown origin) expressed in Escherichia coli BL21(DE3) at 10 uM after 60 mins by MALDI mass spectrometry; method in brief: as §1
T2 sequence (whole entry): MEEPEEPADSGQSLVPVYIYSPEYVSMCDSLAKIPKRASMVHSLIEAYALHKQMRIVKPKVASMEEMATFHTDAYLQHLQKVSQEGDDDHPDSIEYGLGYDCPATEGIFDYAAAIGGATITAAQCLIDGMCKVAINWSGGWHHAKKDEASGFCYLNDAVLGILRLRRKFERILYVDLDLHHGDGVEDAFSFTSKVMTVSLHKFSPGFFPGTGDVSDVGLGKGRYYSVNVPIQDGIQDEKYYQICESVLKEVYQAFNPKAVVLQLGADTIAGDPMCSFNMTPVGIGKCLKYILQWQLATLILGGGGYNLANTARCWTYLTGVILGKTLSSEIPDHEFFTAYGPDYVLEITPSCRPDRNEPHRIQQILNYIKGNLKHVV

[3] = molecular target: T3, Protein deacetylase HDAC6 (Homo sapiens, UniProt Q9UBN7); experiment: Inhibition of HDAC6 (unknown origin) after 60 mins by MALDI mass spectrometry
T3 sequence (Q9UBN7 whole entry): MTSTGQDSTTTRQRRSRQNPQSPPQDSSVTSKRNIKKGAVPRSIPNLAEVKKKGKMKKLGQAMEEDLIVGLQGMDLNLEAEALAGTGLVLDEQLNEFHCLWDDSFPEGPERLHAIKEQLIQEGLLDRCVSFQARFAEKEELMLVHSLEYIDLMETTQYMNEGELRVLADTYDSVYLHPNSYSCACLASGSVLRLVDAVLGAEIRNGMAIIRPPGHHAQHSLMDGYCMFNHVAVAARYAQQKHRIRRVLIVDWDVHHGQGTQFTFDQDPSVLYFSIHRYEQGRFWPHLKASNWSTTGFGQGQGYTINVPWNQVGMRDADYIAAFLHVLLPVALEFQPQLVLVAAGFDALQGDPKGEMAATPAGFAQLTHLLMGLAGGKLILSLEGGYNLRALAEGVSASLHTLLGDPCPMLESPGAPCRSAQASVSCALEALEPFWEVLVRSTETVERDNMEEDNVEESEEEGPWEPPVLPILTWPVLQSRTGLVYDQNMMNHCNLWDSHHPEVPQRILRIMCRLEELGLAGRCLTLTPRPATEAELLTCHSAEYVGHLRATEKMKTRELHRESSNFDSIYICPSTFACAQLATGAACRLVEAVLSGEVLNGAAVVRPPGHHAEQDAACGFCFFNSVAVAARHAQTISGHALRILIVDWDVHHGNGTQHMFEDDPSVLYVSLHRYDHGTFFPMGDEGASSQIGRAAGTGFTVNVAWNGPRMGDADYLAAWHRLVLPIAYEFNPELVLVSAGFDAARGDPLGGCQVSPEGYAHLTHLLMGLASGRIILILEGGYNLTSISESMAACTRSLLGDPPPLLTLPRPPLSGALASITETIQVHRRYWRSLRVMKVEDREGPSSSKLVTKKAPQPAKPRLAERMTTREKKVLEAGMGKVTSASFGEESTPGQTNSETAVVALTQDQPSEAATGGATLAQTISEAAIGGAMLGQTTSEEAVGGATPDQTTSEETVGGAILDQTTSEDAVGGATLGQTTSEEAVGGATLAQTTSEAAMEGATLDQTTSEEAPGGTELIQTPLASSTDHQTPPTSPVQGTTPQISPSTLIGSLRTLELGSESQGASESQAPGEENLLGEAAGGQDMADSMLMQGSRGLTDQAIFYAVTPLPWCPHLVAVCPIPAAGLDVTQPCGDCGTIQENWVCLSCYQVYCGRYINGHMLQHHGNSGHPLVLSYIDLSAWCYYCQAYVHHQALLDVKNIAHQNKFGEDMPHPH

HeLa [4] = experiment: Cytotoxicity against human HeLa cells at 100 uM after 72 hrs by MTS assay; type: functional
Method in brief: (§2)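 Cells kept in folate-free RPMI with 10% FBS and 1% pen/strep (KB, HeLa) or DMEM with 10% FBS and 1% pen/strep (A549). For the assay, cells were plated in folate-free RPMI for 24 h, then drug-treated for 72 h at 0.1% DMSO. Viability was read by MTS. Mean ± SD from at least 2 independent triplicate experiments.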

KB [5] = experiment: Cytotoxicity against human KB cells at 100 uM after 72 hrs by MTS assay; type: functional; method in brief: as §2
Histone deacetylase 8 = molecular target: T4, Histone deacetylase 8 (Homo sapiens, UniProt Q9BY41); experiment: Inhibition of His-tagged HDAC8 (unknown origin) expressed in Escherichia coli BL21(DE3) after 60 mins by MALDI mass spectrometry
T4 sequence (Q9BY41 whole entry): T2 sequence (whole entry)

Histone deacetylase 1 [6] = molecular target: T1, Histone deacetylase 1; experiment: Inhibition of HDAC1 (unknown origin) after 60 mins by MALDI mass spectrometry
[7] = molecular target: T5, Protein deacetylase HDAC6 (Homo sapiens) (UniProt Q9UBN7); experiment: Inhibition of His-tagged HDAC6 (unknown origin) expressed in Escherichia coli BL21(DE3) at 10 uM after 60 mins by MALDI mass spectrometry; method in brief: as §1
T5 sequence (whole entry): T3 sequence (Q9UBN7 whole entry)

KB [8] = experiment: Cytotoxicity against human KB cells after 72 hrs by MTS assay; type: functional, cell-based
[9] = molecular target: T5, Protein deacetylase HDAC6 (Homo sapiens); experiment: Inhibition of HDAC6 in human KB cells assessed as increase in tubulin acetylation at >= IC50 after 4 hrs by Western blotting analysis; type: cell-based
Method in brief: (§3)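 KB cells were plated for 24 h, then compound-treated for 4 h (tubulin acetylation) or 24 h (histone H4 acetylation). Cells were PBS-washed and lysed in CelLytic M with protease inhibitor cocktail. Protein was Bradford-quantified and equal amounts were resolved by SDS-PAGE at 100 V. Detection used IRDye680 and IRDye800 secondary antibodies.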

A549 = experiment: Cytotoxicity against human A549 cells at 100 uM after 72 hrs by MTS assay; type: functional; details: A549, 72 h; method in brief: as §2
Homo sapiens [10] = organism: Homo sapiens; experiment: Selectivity ratio of IC50 for His-tagged HDAC1 (unknown origin) to IC50 for His-tagged HDAC6 (unknown origin); method in brief: as §1
Homo sapiens [11] = organism: Homo sapiens; experiment: Selectivity ratio of IC50 for His-tagged HDAC8 (unknown origin) to IC50 for His-tagged HDAC6 (unknown origin); method in brief: as §1
[12] = molecular target: T5, Protein deacetylase HDAC6 (Homo sapiens); experiment: Inhibition of HDAC6 in human KB cells assessed as increase in tubulin acetylation at 100 uM after 4 hrs by Western blotting analysis; type: cell-based; method in brief: as §3
KB [13] = experiment: Cytotoxicity against human KB cells at 25 uM after 72 hrs by MTS assay in presence of folic acid
HeLa [14] = experiment: Cytotoxicity against human HeLa cells after 72 hrs by MTS assay; type: functional, cell-based

T1 sequence (Q13547 whole entry): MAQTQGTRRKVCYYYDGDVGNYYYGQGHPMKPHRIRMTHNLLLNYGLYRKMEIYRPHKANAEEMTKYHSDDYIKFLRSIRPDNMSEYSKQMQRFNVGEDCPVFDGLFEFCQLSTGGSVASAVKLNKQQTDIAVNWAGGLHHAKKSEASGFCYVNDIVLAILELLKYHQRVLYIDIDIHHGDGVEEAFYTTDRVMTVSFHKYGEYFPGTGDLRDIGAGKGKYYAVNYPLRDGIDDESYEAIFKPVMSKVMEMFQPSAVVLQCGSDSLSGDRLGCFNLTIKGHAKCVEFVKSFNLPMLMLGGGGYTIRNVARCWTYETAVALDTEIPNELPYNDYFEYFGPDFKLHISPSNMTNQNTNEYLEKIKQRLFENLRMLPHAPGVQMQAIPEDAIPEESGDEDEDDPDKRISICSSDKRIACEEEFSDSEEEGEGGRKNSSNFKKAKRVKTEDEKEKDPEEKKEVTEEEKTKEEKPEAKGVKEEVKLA

Row | SMILES | inhibition [2] [%] | IC50 [3] [nM] | IC50 (Histone deacetylase 8) [nM] | IC50 (Histone deacetylase 1 [6]) [nM] | inhibition at 100 µM (HeLa [4]) [%] | inhibition at 100 µM (KB [5]) [%] | other results
1 | Nc1nc2ncc(CNc3ccc(C(=O)NCCCCCCCCC(=O)NO)cc3)nc2c(=O)[nH]1 | – | 10.2 | 7590 | 524 | 35 | 33 | –
2 | Nc1nc2ncc(CNc3ccc(C(=O)NCCCCCCCCCC(=O)NO)cc3)nc2c(=O)[nH]1 | 40 | 476 | – | – | 36 | 47 | inhibition (Histone deacetylase 1 [1]): 53%
3 | Nc1nc2ncc(CNc3ccc(C(=O)N[C@@H](CCC(=O)NCCCC(=O)Nc4cc(-c5cccs5)ccc4N)C(=O)O)cc3)nc2c(=O)[nH]1 | 23 | – | – | 2940 | – | – | inhibition [7]: 22.8%
4 | Nc1nc2ncc(CNc3ccc(C(=O)N[C@@H](CCC(=O)NCCCCCCCC(=O)NO)C(=O)O)cc3)nc2c(=O)[nH]1 | – | 193 | 2370 | 1800 | < 20 | < 20 | –
5 | Nc1nc2ncc(CNc3ccc(C(=O)NCCCCCCC(=O)NO)cc3)nc2c(=O)[nH]1 | – | 12.2 | 1060 | 23.4 | 34 | – | IC50 (KB [8]): 53700 nM; Activity [9]: Active; inhibition at 100 µM (A549): < 20%
6 | CC(=O)Nc1ccc(C(=O)Nc2cc(-c3cccs3)ccc2N)cc1 | – | – | – | – | – | – | IC50 (KB [8]): 5270 nM
7 | Nc1nc2ncc(CNc3ccc(C(=O)N[C@@H](CCC(=O)NCCCCCCC(=O)NO)C(=O)O)cc3)nc2c(=O)[nH]1 | – | 132 | 2390 | 1770 | < 20 | < 20 | –
8 | Nc1nc2ncc(CNc3ccc(C(=O)N[C@@H](CCC(=O)NO)C(=O)O)cc3)nc2c(=O)[nH]1 | < 20 | – | – | – | – | – | inhibition (Histone deacetylase 1 [1]): < 20%; inhibition [7]: < 20%
9 | Nc1nc2ncc(CNc3ccc(C(=O)N[C@@H](CCC(=O)NCCCCCCCC(=O)Nc4cc(-c5cccs5)ccc4N)C(=O)O)cc3)nc2c(=O)[nH]1 | – | – | 10000 | 287 | – | – | inhibition [7]: < 20%

Second part, led by results:

Row | inhibition [2] [%] | IC50 [3] [nM] | IC50 (Histone deacetylase 8) [nM] | IC50 (Histone deacetylase 1 [6]) [nM] | SMILES | inhibition at 100 µM (HeLa [4]) [%] | inhibition at 100 µM (KB [5]) [%] | other results
10 | 40 | 8050 | – | – | Nc1nc2ncc(CNc3ccc(C(=O)N[C@@H](CCC(=O)NCCCC(=O)NO)C(=O)O)cc3)nc2c(=O)[nH]1 | – | – | inhibition (Histone deacetylase 1 [1]): < 20%
11 | – | 179 | 1560 | 2760 | Nc1nc2ncc(CNc3ccc(C(=O)N[C@@H](CCC(=O)NCCCCCCCCC(=O)NO)C(=O)O)cc3)nc2c(=O)[nH]1 | – | – | –
12 | – | 17.6 | 581 | 2390 | Nc1nc2ncc(CNc3ccc(C(=O)NO)cc3)nc2c(=O)[nH]1 | – | – | Ratio IC50 (Homo sapiens [10]): 130; Ratio IC50 (Homo sapiens [11]): 32; Activity [12]: Active
13 | < 20 | – | – | 435 | Nc1nc2ncc(CNc3ccc(C(=O)N[C@@H](CCC(=O)NCCCCCCC(=O)Nc4cc(-c5cccs5)ccc4N)C(=O)O)cc3)nc2c(=O)[nH]1 | – | – | inhibition [7]: < 20%
14 | – | 55.4 | 9380 | 16.1 | Nc1nc2ncc(CNc3ccc(C(=O)NCCCCCCCC(=O)NO)cc3)nc2c(=O)[nH]1 | – | – | Activity (KB [13]): inactive; IC50 (KB [8]): 30300 nM; Activity [9]: Active; inhibition at 100 µM (A549): < 20%; IC50 (HeLa [14]): 56600 nM
15 | < 20 | – | – | 309 | Nc1nc2ncc(CNc3ccc(C(=O)N[C@@H](CCC(=O)NCCCCCCCCC(=O)Nc4cc(-c5cccs5)ccc4N)C(=O)O)cc3)nc2c(=O)[nH]1 | – | – | inhibition [7]: < 20%
16 | 25 | 1460 | – | – | Nc1nc2ncc(CNc3ccc(C(=O)NCCCC(=O)NO)cc3)nc2c(=O)[nH]1 | < 20 | < 20 | inhibition (Histone deacetylase 1 [1]): 22.1%
17 | 39 | 212 | – | 6150 | Nc1nc2ncc(CNc3ccc(C(=O)NCCCCC(=O)NO)cc3)nc2c(=O)[nH]1 | < 20 | < 20 | –
18 | 41 | 43.6 | – | 79.6 | Nc1nc2ncc(CNc3ccc(C(=O)NCCCCCC(=O)NO)cc3)nc2c(=O)[nH]1 | < 20 | 25 | –

From ChEMBL document CHEMBL3414552, “Design and structure activity relationship of tumor-homing histone deacetylase inhibitors conjugated to folic and pteroic acids” (Eur J Med Chem, 2015)
